Screening results: PubChem BioAssay, several laboratories
The list is not random: actives were taken first. Their share in the collection is about 8.2%.
D1 mod – allosterically modulates the human D1 dopamine receptor; P21728; HEK293 D1, CRE-luciferase, dopamine EC30 potentiation; actives deviate in either direction; B-score at 10 µM; 58,000 compounds, 5.9% hits; AID 641;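 active = luminescence count or its row- and column-corrected plate score outside the 99.7% band of the plate's sample wells, on either side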
M1 ag – activates the M1 muscarinic receptor; CHO-M1 cells, Fluo-4 calcium fluorescence, agonist mode; hits give high values; B-score at 10 µM; 64,000 compounds, 3% hits; AID 626;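 active = fluorescence rise, raw or as B-score row- and column-corrected plate score, outside the 99.7% band of its plate's samples, either direction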
M1 antagonist – antagonists of rat M1 muscarinic receptor. P08482. CHO-M1 cells, Fluo-4 calcium, ACh EC80 antagonist mode; hits give low values. B-score at 10 µM. AID 628. 64,000 compounds, 3.4% hits;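 active = calcium fluorescence response, raw or row-and-column corrected B-score, differing from the plate sample mean either way at a set confidence level, mostly lower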
SF1 activator – activators of human nuclear receptor SF-1 | 65,000 compounds, 1.9% hits | Q13285 | CHO-K1 Gal4-SF-1 LBD luciferase reporter; % increase over DMSO SF-1-specific signal | activation, % at 10 µM;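 active = activation above the mean activation of all tested compounds plus 3 SD, cut at about 50% in these data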
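Assay system: CHO-K1 cells co-transfected with Gal4 DBD–human SF-1 LBD, 5xGal4 luciferase reporter; doses: 10 µM only; incubation: 20 h compound exposure at 37 °C after 1 h cell settling; signal: luciferase light emission; evaluation: percent activation versus DMSO; repeats: one test per compound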
HePTP inh – inhibitors of human HePTP phosphatase; recombinant HePTP phosphatase activity, OD absorbance; inhibition, % at 20 µM; 110,000 compounds, 0.64% hits; AID 521; in the data active = inhibition above about 50%;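 also: plate controls were vehicle for no effect and reference inhibitor for full effect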
Target sequence (P35236 whole entry, looked up): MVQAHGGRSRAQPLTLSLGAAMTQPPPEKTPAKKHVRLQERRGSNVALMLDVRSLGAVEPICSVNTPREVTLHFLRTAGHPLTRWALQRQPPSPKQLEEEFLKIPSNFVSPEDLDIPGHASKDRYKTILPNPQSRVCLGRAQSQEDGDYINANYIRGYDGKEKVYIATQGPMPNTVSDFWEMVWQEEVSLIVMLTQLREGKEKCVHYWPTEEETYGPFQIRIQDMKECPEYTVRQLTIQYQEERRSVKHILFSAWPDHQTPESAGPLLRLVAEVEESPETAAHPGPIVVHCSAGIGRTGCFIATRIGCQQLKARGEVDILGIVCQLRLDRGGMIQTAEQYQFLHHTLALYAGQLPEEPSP
RORA act – activators of human nuclear receptor RORA | AID 560 | 65,000 compounds, 1.5% hits | CHO-K1 Gal4-RORA LBD luciferase reporter, luminescence; percent increase over mock-subtracted basal signal | P35398 | activation, % at 10 µM;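 active = activation above the mean of all tested compounds plus 3 SD, cut at about 49% in these data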;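 also: 0% = DMSO-treated RORA cells and 100% = added signal equal to DMSO minus mock-transfected cells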
D1 mod confirm – D1 receptor (human) allosteric modulation, confirmed; luminescence at 10 µM; shares compounds with D1 mod; AID 642; 2,200 compounds, 88% hits; HEK293 D1 CRE-luciferase, dopamine EC30 potentiation; hits give high values;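 active = luminescence in either of two replicates above the same-plate mean plus 3 SD of the low-dose dopamine control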
D1 no dopamine – secondary test of D1 modulators: activity without dopamine; shares compounds with D1 mod; HEK293 D1 CRE-luciferase, luminescence, no dopamine; hits give high values; luminescence at 10 µM; 1,900 compounds, 0.8% hits; AID 646; in the data active = luminescence above about 3900
Isoprot counter – counter-screen for D1 modulators: isoproterenol response in HEK293 cells; shares compounds with D1 mod; HEK293 D1 CRE-luciferase, isoproterenol EC30 counter-screen; calls only at 10 µM; 2,200 compounds, 63% hits;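 active = luminescence in either replicate above plate mean of wells with a partly effective reference agonist dose plus 3 SD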;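 also: isoproterenol raises cAMP through native beta-adrenoceptor Gs so signal bypasses D1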
* hit, by the source's call; i = inactive; nt = not tested or not shown; + = active, no number.

SMILES	D1 mod	M1 ag	M1 antagonist	SF1 activator	HePTP inh	RORA act	D1 mod confirm	D1 no dopamine	Isoprot counter
CC(=O)Nc1nc(CC(C)C)cc(-c2ccco2)c1C#N	9.7*	0.225	0.29	1.0	11.0	-10.9	15584*	nt	+
CCOc1cc2c(c([N+](=O)[O-])c1)NC(c1ccccc1F)C1CC=CC21 (stereo not drawn)	nt	nt	nt	nt	-19.0	nt	nt	nt	nt
COc1cccc(C2C(C(=O)c3cccs3)=C(O)C(=O)N2CCN(C)C)c1OC (stereo not drawn)	2.51*	-0.555	-0.993	-4.5	4.0	-3.9	5748	nt	i
CCn1c(SCC(=O)Nc2sc(C)c(C)c2C#N)nnc1C(C)C	4.46*	-0.423	-0.00569	0.4	5.5	-7.8	5156	1684	i
CCOC(=O)C1CCN(C(=O)c2ccco2)CC1	4.42*	-0.131	-0.584	-10.5	5.4	15.1	4108	1740	i
N#Cc1nc(-c2ccccc2F)oc1N1CCCC1	6.39*	0.0815	0.714	9.9	5.3	-12.8	11832*	1568	+
COC(=O)CCc1c(C)c(C#N)c2nc3ccccc3n2c1N1CCCC1	5.54*	-0.654	-0.127	0.7	-4.5	-6.8	10456*	nt	+
Cc1cccc(OCC(=O)Nc2ccc(N(C)C)cc2)c1	nt	nt	nt	nt	2.2	nt	nt	nt	nt
Cc1ccc(C)n1-n1cnc2sc(-c3ccccc3)cc2c1=O	0.439	-0.603	-1.8	-7.6	1.4	-15.5	nt	nt	nt
COc1ccc(Nc2nc(N)nc(C(F)(F)F)n2)c(OC)c1	4.24*	0.956	0.169	15.8	-1.4	1.1	11048*	1732	+
CC(C)C1C(C#N)=C(N)Oc2n[nH]c(-c3ccccc3)c21 (stereo not drawn)	3.81*	-0.152	1.27*	-3.4	-7.6	-8.0	13728*	1660	i
COc1cc2c(cc1OC)-c1cc(NC3CCCCCCC3)nc(=O)n1CC2	7.6*	0.0563	0.0105	8.2	0.3	3.6	20716*	2740	+
COc1ccc(C(=O)NCCn2ccc3ccccc32)cc1OC	1.25	-0.665	-0.257	13.5	-6.4	-3.2	nt	nt	nt
CC(=O)Nc1sc2c(c1C(c1cccs1)N1CCOCC1)CCCC2 (stereo not drawn)	-0.669	-0.734	0.438	-1.7	-3.1	9.1	nt	nt	nt
COc1ccc(S(=O)(=O)N2CCCCCC2)cc1C(=O)OCc1c(C)noc1C	4.27*	0.0497	-0.54	14.9	4.7	2.3	9164*	1508	+
CSc1oc(-c2ccco2)nc1S(=O)(=O)c1ccccc1	nt	0.0552	-0.0331	-7.3	-0.1	-11.4	nt	nt	nt
CCc1nn(CC(=O)NCCN2CCN(C)CC2)c(=O)c2cc3occc3n12	-0.17	0.746	1	7.1	6.4	2.1	nt	nt	nt
O=C(/C=C/c1ccccc1Cl)NCc1cccnc1	nt	nt	nt	nt	3.9	nt	nt	nt	nt
CSc1ccc(C2Nc3ccccc3-c3cc(C)nn32)cc1 (stereo not drawn)	0.939	0.0114	-0.00409	-5.5	6.3	26.5	nt	nt	nt
O=C(NCc1ccco1)c1cccnc1-c1nc2ccccc2s1	5.93*	-0.294	-0.362	-15.9	2.8	-24.1	11260*	1740	+
COc1cc([N+](=O)[O-])ccc1NC(=O)c1ccc(S(=O)(=O)N2CC(C)OC(C)C2)cc1 (stereo not drawn)	nt	nt	nt	nt	2.9	nt	nt	nt	nt
CCn1c(=O)cc(SCC(=O)Nc2ccc3c(c2)OCO3)c2ccccc21	5.22*	-0.237	-0.127	6.6	-4.2	2.2	9432*	1616	i
COc1ccc(CCNC(=O)c2sc3cc(C)ccc3c2Cl)cc1OC	nt	nt	nt	nt	-4.3	nt	nt	nt	nt
N#Cc1cn(-c2ccccc2)nc1-c1ccccc1	5.74*	0.0504	-0.0278	12.7	7.1	0.8	9992*	1616	i
COc1ccc(OC)c(/C=C2/C=C(c3ccccc3)OC2=O)c1	nt	nt	nt	nt	6.2	nt	nt	nt	nt
SMILES	D1 mod	M1 ag	M1 antagonist	SF1 activator	HePTP inh	RORA act	D1 mod confirm	D1 no dopamine	Isoprot counter
N#CCCCCn1c(-c2cncs2)nc2ccccc21	4.73*	0.0151	1	10.0	13.2	-3.5	17344*	1684	+
CCCCOc1ccc(CC(=O)NO)cc1	33.4*	0.0153	0.197	3.5	3.6	1.7	18936*	nt	+
Cc1occc1C(=O)NCCc1cccc(Cl)c1	nt	nt	nt	nt	1.2	nt	nt	nt	nt
Cc1ccccc1N1OC2C(=O)N(c3ccccc3)C(=O)C2C1c1cccs1 (stereo not drawn)	nt	nt	nt	nt	6.5	nt	nt	nt	nt
CC1CCc2nc(NCCO)nc(C(F)(F)F)c2C1 (stereo not drawn)	7.48*	-0.386	0.201	-3.3	13.9	-19.7	13160*	1232	+
COC(=O)CCCC(=O)Nc1ccc(Cl)c(Cl)c1	-0.296	-0.737	-1.21	10.9	1.0	-0.1	nt	nt	nt
CCOc1ncccc1C(=O)OCc1nnc(-c2ccccc2)o1	4.09*	-0.194	1.44	-10.4	6.2	-9.5	13008*	1620	i
CCOc1cc(-c2cc(-c3ccc(N)cc3)nc(N)c2C#N)ccc1O	8.59*	0.00676	-0.158	54.2*	3.4	31.8	19856*	1656	+
COc1cccc(CNc2ccc(S(=O)(=O)Nc3nccs3)cc2)c1O	12.2*	-0.384	-0.994	-12.7	2.7	-4.0	14616*	1520	+
COCCCNc1oc(-c2ccccc2F)nc1C#N	5.83*	0.00462	0.000983	57.4*	4.3	38.9	11980*	1596	+
CC(C)Sc1oc(-c2ccco2)nc1S(=O)(=O)c1ccccc1	6.47*	-0.258	-0.113	-24.7	nt	-9.7	19332*	1752	+
CCC1Oc2ccc(C)cc2N(CC(=O)NCCCN2CCCCC2CC)C1=O (stereo not drawn)	1.19	1.05	-1.36	2.0	7.8	5.4	nt	nt	nt
Cc1cccc2cc(CN(CC3CCCO3)C(=O)c3cccnc3)c3nnnn3c12 (stereo not drawn)	5.54*	0.757	-0.826	12.5	2.5	-17.1	15420*	nt	+
C=C(C)CNC(=S)NNC(=O)COc1cccc(C)c1	nt	nt	nt	nt	0.2	nt	nt	nt	nt
O=C(Nc1nc2ccc(S(=O)(=O)N3CCCCC3)cc2s1)c1ccncc1	0.00979	-1.92	-0.122	-0.6	5.9	14.6	nt	nt	nt
c1cc(-c2nc3ccccc3o2)nc(-c2nc3ccccc3o2)c1	-0.775	-0.383	0.331	-5.5	22.9	-13.1	nt	nt	nt
N#Cc1ccc(-c2ccco2)nc1SCc1ccccc1	3.07*	nt	nt	3.8	7.8	1.1	17912*	1576	i
